Test results from ChEMBL document CHEMBL1134289, “5-(Tryptophyl)amino-1,3-dioxoperhydropyrido[1,2-c]pyrimidine-based potent and selective CCK(1) receptor antagonists: structure-activity relationship studies on the central 1,3-dioxoperhydropyrido[1,2-c]pyrimidine scaffold” (J Med Chem, 2001).

Assays:
Rattus norvegicus = species on record: Rattus norvegicus; assay: Inhibition of amylase release stimulated by CCK-8 (0.1 nM) in dispersed rat pancreatic acini; type: functional
Procedure, shortened: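 Acini prepared by collagenase digestion (two 6-min incubations, 37 °C) in HEPES buffer pH 7.4, then suspended in buffer with theophylline, SBTI and BSA. Incubated 30 min at 37 °C under O2 with shaking, CCK-8 0.1 nM plus increasing compound levels. Released amylase taken as percent of acinar content; inhibition computed relative to vehicle and CCK-8 alone. Three to six experiments, in duplicate.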

[1] = molecular target: T1, Gastrin/cholecystokinin type B receptor (Rattus norvegicus, UniProt P30553); assay: Inhibition of [3H]pCCK-8 binding to cholecystokinin type B receptor of rat cerebral cortex; type: tissue-based
T1 sequence (P30553 whole entry): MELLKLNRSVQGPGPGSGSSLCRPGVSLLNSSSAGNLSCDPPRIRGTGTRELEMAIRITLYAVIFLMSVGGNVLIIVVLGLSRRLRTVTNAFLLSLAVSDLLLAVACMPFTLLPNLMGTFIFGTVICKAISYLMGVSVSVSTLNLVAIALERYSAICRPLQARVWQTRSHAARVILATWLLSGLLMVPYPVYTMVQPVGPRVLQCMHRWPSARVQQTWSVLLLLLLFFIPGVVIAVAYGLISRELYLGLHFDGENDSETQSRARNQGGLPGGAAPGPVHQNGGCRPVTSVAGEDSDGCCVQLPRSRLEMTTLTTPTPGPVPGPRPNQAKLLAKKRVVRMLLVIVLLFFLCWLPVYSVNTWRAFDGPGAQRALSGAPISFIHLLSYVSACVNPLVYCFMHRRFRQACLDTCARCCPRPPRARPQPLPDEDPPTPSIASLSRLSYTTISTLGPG

[2] = molecular target: T2, Cholecystokinin receptor type A (Rattus norvegicus, UniProt P30551); assay: Inhibition of [3H]pCCK-8 binding to cholecystokinin type A receptor of rat pancreas
T2 sequence (P30551 whole entry): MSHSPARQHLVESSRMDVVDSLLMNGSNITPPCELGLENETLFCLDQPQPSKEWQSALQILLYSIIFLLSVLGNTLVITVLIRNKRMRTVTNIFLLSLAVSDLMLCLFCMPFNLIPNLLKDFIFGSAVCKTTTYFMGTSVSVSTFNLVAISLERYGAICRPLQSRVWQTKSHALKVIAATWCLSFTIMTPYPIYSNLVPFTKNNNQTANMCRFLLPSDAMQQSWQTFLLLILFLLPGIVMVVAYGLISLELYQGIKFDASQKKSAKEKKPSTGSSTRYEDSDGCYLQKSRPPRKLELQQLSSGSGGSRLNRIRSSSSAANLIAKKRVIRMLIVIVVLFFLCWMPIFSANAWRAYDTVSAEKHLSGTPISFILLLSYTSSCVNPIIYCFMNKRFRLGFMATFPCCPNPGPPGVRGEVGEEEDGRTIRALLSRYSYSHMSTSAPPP
Procedure, shortened: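 Rat pancreas homogenized in Pipes-HCl pH 6.5 with 30 mM MgCl2, centrifuged twice at 50000g, 4 °C. Membranes (0.2 mg protein/tube) incubated with 0.5 nM [3H]pCCK-8 plus bacitracin and SBTI (0.2 mg/mL each), 120 min, 25 °C. Seven test concentrations in triplicate; mean of at least three experiments.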

[3] = molecular target: T1, Gastrin/cholecystokinin type B receptor; assay: Inhibition of [3H]pCCK-8 specific binding to cholecystokinin type B receptor in rat cerebral cortex; type: tissue-based
Procedure, shortened: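 Rat cerebral cortex homogenized in 50 mM Tris-HCl pH 7.4 with 5 mM MgCl2, centrifuged twice at 100000g, 4 °C. Membranes (0.45 mg protein/tube) incubated with 1 nM [3H]pCCK-8 and bacitracin 0.2 mg/mL, 60 min, 25 °C. Nonspecific binding defined by 1 µM CCK-8. Seven test concentrations in triplicate; at least three experiments.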

Row | Compound | IC50 [1] [nM] | IC50 [2] [nM] | IC50 [3] [nM] | IC50 (Rattus norvegicus) [nM]
1 | CC(C)(C)OC(=O)N[C@@H](Cc1c[nH]c2ccccc12)C(=O)N[C@H]1CCCN2C(=O)N(Cc3ccccc3)C(=O)C[C@H]12 |  |  |  | 77
2 | CC(C)(C)OC(=O)N[C@@H](Cc1c[nH]c2ccccc12)C(=O)N[C@@H]1CCCN2C(=O)N(Cc3ccccc3)C(=O)C[C@@H]12 [IQM-95333] |  |  | > 10000 | 0.64
3 | CC(C)(C)OC(=O)N[C@@H](Cc1c[nH]c2ccccc12)C(=O)N[C@@H]1CCCN2CN(Cc3ccccc3)CC[C@@H]12 | > 10000 | > 1000 |  | 
4 | CC(C)(C)OC(=O)N[C@@H](Cc1c[nH]c2ccccc12)C(=O)N[C@H]1CCCN2C(=S)N(Cc3ccccc3)C(=O)C[C@H]12 | > 10000 | 825 |  | 
5 | CC(C)(C)OC(=O)N[C@@H](Cc1c[nH]c2ccccc12)C(=O)N[C@H]1CCCN2CN(Cc3ccccc3)C(=O)C[C@H]12 | > 10000 | > 1000 |  | 
6 | CC(C)(C)OC(=O)N[C@@H](Cc1c[nH]c2ccccc12)C(=O)N[C@@H]1CCCN2C(=O)N(Cc3ccccc3)CC[C@@H]12 | > 10000 | > 1000 |  | 
7 | CC(C)(C)OC(=O)N[C@@H](Cc1c[nH]c2ccccc12)C(=O)N[C@@H]1CCCN2C(=S)N(Cc3ccccc3)C(=O)C[C@@H]12 | > 10000 | 0.09 |  | 33

The next lines start with results.

Row | IC50 [1] [nM] | IC50 [2] [nM] | IC50 [3] [nM] | Compound | IC50 (Rattus norvegicus) [nM]
8 | > 10000 | 370 |  | CO[C@@H]1C[C@H]2[C@H](NC(=O)[C@H](Cc3c[nH]c4ccccc34)NC(=O)OC(C)(C)C)CCCN2C(=O)N1Cc1ccccc1 | 
9 | > 10000 | 900 |  | CC(C)(C)OC(=O)N[C@@H](Cc1c[nH]c2ccccc12)C(=O)N[C@H]1CCCN2C(=S)N(Cc3ccccc3)C(=S)C[C@H]12 | 
10 | > 10000 | 1.34 |  | CC(C)(C)OC(=O)N[C@@H](Cc1c[nH]c2ccccc12)C(=O)N[C@@H]1CCCN2C(=S)N(Cc3ccccc3)C(=S)C[C@@H]12 | 62
11 | > 10000 |  |  | CC(C)(C)OC(=O)N[C@@H](Cc1c[nH]c2ccccc12)C(=O)N[C@H]1CCCN2C(=O)N(Cc3ccccc3)C(=S)C[C@H]12 | 23
12 | > 10000 | 2.83 |  | CC(C)(C)OC(=O)N[C@@H](Cc1c[nH]c2ccccc12)C(=O)N[C@@H]1CCCN2C(=O)N(Cc3ccccc3)C(=S)C[C@@H]12 | 4.3
13 | > 10000 | > 1000 |  | CC(C)(C)OC(=O)N[C@@H](Cc1c[nH]c2ccccc12)C(=O)N[C@@H]1CCCN2CN(Cc3ccccc3)C(=O)C[C@@H]12 | 
